Measurements reported in ChEMBL document CHEMBL1158990, “New cytotoxic lupane lactones from Kokoona ochracea” (1991).
Values after ≈ are worked out from the molar mass of the structure shown.

How the values were obtained:
Assay type in all cases: functional
[1] = Cytotoxicity against human KBV1 cells after 72 hrs; settings: KB-V1, 72 h, read-out: ED50 (the source's name)
[2] = Cytotoxicity against human UISO-BCA1 cells after 72 hrs; settings: UISO-BCA1, 72 h, read-out: ED50 (the source's name)
Procedure, shortened: (§1)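 In vitro growth-inhibition assay with a 72 h compound exposure. ED50 in µg/ml is the concentration that inhibits cell growth by 50%.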

[3] = Cytotoxicity against human UISO-LUC1 cells after 72 hrs; settings: UISO-LUC1, 72 h, read-out: ED50 (the source's name); procedure, shortened: as §1
P388 = experiment: Cytotoxicity against mouse P388 cells after 48 hrs; settings: P388, 48 h, read-out: ED50 (the source's name)
Procedure, shortened: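 Cultured murine P-388 leukemia cells were treated with compound for 48 h. The read-out is cell growth inhibition, and ED50 in µg/ml is the concentration producing 50% inhibition.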

[4] = Cytotoxicity against human UISO-MEL2 cells after 72 hrs; settings: UISO-MEL2, 72 h, read-out: ED50 (the source's name); procedure, shortened: as §1
[5] = Cytotoxicity against human KB3 cells after 72 hrs; settings: KB3, 72 h, read-out: ED50 (the source's name); procedure, shortened: as §1
HT-1080 = experiment: Cytotoxicity against human HT1080 cells after 72 hrs; settings: HT-1080, 72 h, read-out: ED50 (the source's name); procedure, shortened: as §1
[6] = Cytotoxicity against human UISO-COL2 cells after 72 hrs; settings: UISO-COL2, 72 h, read-out: ED50 (the source's name); procedure, shortened: as §1

## CC1(C)C(=O)CC[C@]2(C)[C@H]3CC[C@H]4[C@@H]5[C@H]6[C@@H](C[C@]5(C)CC[C@@]4(C)[C@]3(C)CC[C@@H]12)OC(=O)[C@@]61CO1
[1]
  EC50: > 20 µg/mL
[2]
  EC50: > 20 µg/mL
[3]
  EC50: > 20 µg/mL
P388
  EC50: 7.8 µg/mL (≈ 16.6 µM)
[4]
  EC50: > 20 µg/mL
[5]
  EC50: 5.2 µg/mL (≈ 11.1 µM)
HT-1080
  EC50: > 20 µg/mL
[6]
  EC50: > 20 µg/mL

## C=C1C(=O)O[C@@H]2C[C@]3(C)CC[C@]4(C)[C@H](CC[C@@H]5[C@@]6(C)CCC(=O)C(C)(C)[C@@H]6CC[C@]54C)[C@H]3[C@H]12 [OCHRACEOLIDE A]
[1]
  EC50: > 20 µg/mL
[2]
  EC50: 10 µg/mL (≈ 22.1 µM)
[3]
  EC50: 12 µg/mL (≈ 26.5 µM)
P388
  EC50: 0.26 µg/mL (≈ 0.574 µM)
[4]
  EC50: 8.3 µg/mL (≈ 18.3 µM)
[5]
  EC50: 2.7 µg/mL (≈ 5.96 µM)
HT-1080
  EC50: 9.6 µg/mL (≈ 21.2 µM)
[6]
  EC50: 6.8 µg/mL (≈ 15 µM)

## C=C1C(=O)O[C@@H]2C[C@]3(C)CC[C@]4(C)[C@@H](CC[C@@H]5[C@@]6(C)CCC(=O)C(C)(C)[C@@H]6C(=O)C[C@]54C)[C@@H]3[C@H]12 [OCHRACEOLIDE C]
[1]
  EC50: > 20 µg/mL
[2]
  EC50: 4.5 µg/mL (≈ 9.64 µM)
[3]
  EC50: 12 µg/mL (≈ 25.7 µM)
P388
  EC50: 0.53 µg/mL (≈ 1.14 µM)
[4]
  EC50: 8.3 µg/mL (≈ 17.8 µM)
[5]
  EC50: 5.5 µg/mL (≈ 11.8 µM)
HT-1080
  EC50: 8.6 µg/mL (≈ 18.4 µM)
[6]
  EC50: 9.2 µg/mL (≈ 19.7 µM)
